Test results reported in ChEMBL document CHEMBL3593207, “Imidazole clubbed 1,3,4-oxadiazole derivatives as potential antifungal agents” (2015).
Converted amounts (≈) assume the structure as drawn.

Key:
Type in all cases: functional
Candida tropicalis [1] = assay: Antifungal activity against clinical isolates of Candida tropicalis 2356 at 2 times MIC after 48 hrs by disc diffusion assay
Procedure, shortened: (§1)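 Cells (10^3 cells ml−1) grown in YPD were mixed into molten agar (~40 °C) and poured into 100-mm plates. Filter discs (4 mm) were spotted with 10 µl of compound at 1/2 × MIC, MIC or 2 × MIC. Fluconazole and 1% DMSO were the controls. Plates were incubated at 37 °C for 48 h and inhibition zone diameters recorded in mm.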

Candida albicans [2] = assay: Inhibition of ergosterol biosynthesis in Candida albicans 2367 assessed as ergosterol content at MIC after 16 hrs by spectrophotometer analysis; parameters: scale not given: the % may be the effect or the level left
Procedure, shortened: (§2)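 Cells were pelleted and washed, and wet weight taken. Pellets were saponified in 25% alcoholic KOH at 85 °C for 1 h. Sterols were extracted into n-heptane/water. Ergosterol content is expressed relative to untreated control cells.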

Candida tropicalis [3] = assay: Inhibition of ergosterol biosynthesis in Candida tropicalis 2356 assessed as ergosterol content at MIC after 16 hrs by spectrophotometer analysis; parameters: scale not given: the % may be the effect or the level left; procedure, shortened: as §2
Candida albicans [4] = assay: Antifungal activity against Candida albicans ATCC 10261 at 2 times MIC after 48 hrs by disc diffusion assay; procedure, shortened: as §1
Candida albicans [5] = assay: Antifungal activity against clinical isolates of Candida albicans 2323 at 2 times MIC after 48 hrs by disc diffusion assay; procedure, shortened: as §1
Candida albicans [6] = assay: Antifungal activity against clinical isolates of Candida albicans 2779 at half MIC after 48 hrs by disc diffusion assay; procedure, shortened: as §1
Candida albicans [7] = assay: Antifungal activity against clinical isolates of Candida albicans 2323 by broth microdilution assay
Procedure, shortened: (§3)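 CLSI M27-A3 broth microdilution. Compounds diluted to 1 mg/ml in 1% DMSO. Fluconazole (1 mg/ml) served as positive control, 1% DMSO as vehicle control, with media and culture controls. Triplicate at each concentration, repeated thrice. Inocula came from YPDA stocks subcultured in broth for 48 h at 37 °C.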

Candida albicans [8] = assay: Inhibition of ergosterol biosynthesis in Candida albicans ATCC 10261 assessed as ergosterol content at 1/2 MIC after 16 hrs by spectrophotometer analysis; parameters: scale not given: the % may be the effect or the level left; procedure, shortened: as §2
Candida albicans [9] = assay: Antifungal activity against Candida albicans ATCC 10261 by broth microdilution assay; procedure, shortened: as §3
Candida tropicalis [10] = assay: Inhibition of ergosterol biosynthesis in Candida tropicalis 2029 assessed as ergosterol content at MIC after 16 hrs by spectrophotometer analysis; parameters: scale not given: the % may be the effect or the level left; procedure, shortened: as §2
Candida tropicalis [11] = assay: Antifungal activity against clinical isolates of Candida tropicalis 2029 at half MIC after 48 hrs by disc diffusion assay; procedure, shortened: as §1
Candida albicans [12] = assay: Antifungal activity against Candida albicans ATCC 10261 at half MIC after 48 hrs by disc diffusion assay; procedure, shortened: as §1
Candida tropicalis [13] = assay: Antifungal activity against clinical isolates of Candida tropicalis 2029 at MIC after 48 hrs by disc diffusion assay; procedure, shortened: as §1
Candida albicans [14] = assay: Inhibition of ergosterol biosynthesis in Candida albicans ATCC 10261 assessed as ergosterol content at MIC after 16 hrs by spectrophotometer analysis; parameters: scale not given: the % may be the effect or the level left; procedure, shortened: as §2
Candida tropicalis [15] = assay: Antifungal activity against clinical isolates of Candida tropicalis 2356 at half MIC after 48 hrs by disc diffusion assay; procedure, shortened: as §1
Candida albicans [16] = assay: Antifungal activity against clinical isolates of Candida albicans 2367 by broth microdilution assay; procedure, shortened: as §3
Candida tropicalis [17] = assay: Antifungal activity against clinical isolates of Candida tropicalis 2356 by broth microdilution assay; procedure, shortened: as §3
Candida tropicalis [18] = assay: Antifungal activity against clinical isolates of Candida tropicalis 2029 at 2 times MIC after 48 hrs by disc diffusion assay; procedure, shortened: as §1
Candida albicans [19] = assay: Antifungal activity against clinical isolates of Candida albicans 2367 at 2 times MIC after 48 hrs by disc diffusion assay; procedure, shortened: as §1
Candida albicans [20] = assay: Antifungal activity against clinical isolates of Candida albicans 2779 at MIC after 48 hrs by disc diffusion assay; procedure, shortened: as §1
Candida albicans [21] = assay: Antifungal activity against Candida albicans ATCC 10261 at MIC after 48 hrs by disc diffusion assay; procedure, shortened: as §1
Candida albicans [22] = assay: Inhibition of ergosterol biosynthesis in Candida albicans 2323 assessed as ergosterol content at 1/2 MIC after 16 hrs by spectrophotometer analysis; parameters: scale not given: the % may be the effect or the level left; procedure, shortened: as §2
Candida tropicalis [23] = assay: Antifungal activity against clinical isolates of Candida tropicalis 2029 by broth microdilution assay; procedure, shortened: as §3
Candida albicans [24] = assay: Antifungal activity against clinical isolates of Candida albicans 2779 by broth microdilution assay; procedure, shortened: as §3
Candida tropicalis [25] = assay: Inhibition of ergosterol biosynthesis in Candida tropicalis 2029 assessed as ergosterol content at 1/2 MIC after 16 hrs by spectrophotometer analysis; parameters: scale not given: the % may be the effect or the level left; procedure, shortened: as §2
Candida tropicalis [26] = assay: Antifungal activity against Candida tropicalis ATCC 750 at MIC after 48 hrs by disc diffusion assay; procedure, shortened: as §1
Candida albicans [27] = assay: Inhibition of ergosterol biosynthesis in Candida albicans 2323 assessed as ergosterol content at MIC after 16 hrs by spectrophotometer analysis; parameters: scale not given: the % may be the effect or the level left; procedure, shortened: as §2
Candida albicans [28] = assay: Inhibition of ergosterol biosynthesis in Candida albicans 2779 assessed as ergosterol content at 1/2 MIC after 16 hrs by spectrophotometer analysis; parameters: scale not given: the % may be the effect or the level left; procedure, shortened: as §2
Candida tropicalis [29] = assay: Antifungal activity against Candida tropicalis ATCC 750 by broth microdilution assay; procedure, shortened: as §3
Candida tropicalis [30] = assay: Antifungal activity against Candida tropicalis ATCC 750 at half MIC after 48 hrs by disc diffusion assay; procedure, shortened: as §1
Candida albicans [31] = assay: Antifungal activity against clinical isolates of Candida albicans 2323 at MIC after 48 hrs by disc diffusion assay; procedure, shortened: as §1
Candida tropicalis [32] = assay: Inhibition of ergosterol biosynthesis in Candida tropicalis 2356 assessed as ergosterol content at 1/2 MIC after 16 hrs by spectrophotometer analysis; parameters: scale not given: the % may be the effect or the level left; procedure, shortened: as §2
Candida albicans [33] = assay: Antifungal activity against clinical isolates of Candida albicans 2779 at 2 times MIC after 48 hrs by disc diffusion assay; procedure, shortened: as §1
Candida tropicalis [34] = assay: Antifungal activity against Candida tropicalis ATCC 750 at 2 times MIC after 48 hrs by disc diffusion assay; procedure, shortened: as §1
Candida albicans [35] = assay: Antifungal activity against clinical isolates of Candida albicans 2367 at half MIC after 48 hrs by disc diffusion assay; procedure, shortened: as §1
Candida tropicalis [36] = assay: Cytotoxicity against clinical isolates of Candida tropicalis 2029 at MIC after 24 hrs by WST1 assay
Procedure, shortened: (§4)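 Candida cells were exposed to MIC and sub-MIC levels for 24 h in microplates, then to WST-1/CEC dye for 30 min at 37 °C. Plates were shaken 1 min and the reaction stopped with 1% SDS. Formazan was read at 450 nm. % cytotoxicity = 100 × (cell control − experimental)/cell control. Triplicates, mean ± SD.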

Candida albicans [37] = assay: Inhibition of ergosterol biosynthesis in Candida albicans 2367 assessed as ergosterol content at 1/2 MIC after 16 hrs by spectrophotometer analysis; parameters: scale not given: the % may be the effect or the level left; procedure, shortened: as §2
Candida albicans [38] = assay: Cytotoxicity against clinical isolates of Candida albicans 2323 at MIC after 24 hrs by WST1 assay; procedure, shortened: as §4
Candida tropicalis [39] = assay: Inhibition of ergosterol biosynthesis in Candida tropicalis ATCC 750 assessed as ergosterol content at MIC after 16 hrs by spectrophotometer analysis; parameters: scale not given: the % may be the effect or the level left
Procedure, shortened: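 Cells were harvested, washed, and wet pellet weight recorded. Pellets were saponified in 3 mL 25% alcoholic KOH at 85 °C for 1 h, then sterols extracted into n-heptane. Ergosterol is expressed relative to untreated control cells.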

Candida albicans [40] = assay: Antifungal activity against clinical isolates of Candida albicans 2367 at MIC after 48 hrs by disc diffusion assay; procedure, shortened: as §1
Candida albicans [41] = assay: Antifungal activity against clinical isolates of Candida albicans 2323 at half MIC after 48 hrs by disc diffusion assay; procedure, shortened: as §1
Candida tropicalis [42] = assay: Antifungal activity against clinical isolates of Candida tropicalis 2356 at MIC after 48 hrs by disc diffusion assay; procedure, shortened: as §1
Candida albicans [43] = assay: Cytotoxicity against clinical isolates of Candida albicans 2779 at 1/4 MIC after 24 hrs by WST1 assay; procedure, shortened: as §4
Candida tropicalis [44] = assay: Inhibition of ergosterol biosynthesis in Candida tropicalis ATCC 750 assessed as ergosterol content at 1/2 MIC after 16 hrs by spectrophotometer analysis; parameters: scale not given: the % may be the effect or the level left; procedure, shortened: as §2
Candida albicans [45] = assay: Inhibition of ergosterol biosynthesis in Candida albicans 2779 assessed as ergosterol content at MIC after 16 hrs by spectrophotometer analysis; parameters: scale not given: the % may be the effect or the level left; procedure, shortened: as §2

**Q.** With `CCc1ccnc(-c2nccn2Cc2nnc(-c3ccccc3OC(C)=O)o2)c1` as the compound, how does the “inhibition zone (IZ)” value (Candida tropicalis [1]) read?
**A.** 11 mm

**Q.** What about the Activity (Candida albicans [2]) of the same compound?
**A.** 89%

**Q.** And the Activity (Candida tropicalis [3])?
**A.** 91%

**Q.** What about the “inhibition zone (IZ)” value (Candida albicans [4]) of the same compound?
**A.** 16 mm

**Q.** And the “inhibition zone (IZ)” value (Candida albicans [5])?
**A.** 11 mm

**Q.** And the “inhibition zone (IZ)” value (Candida albicans [6])?
**A.** 3 mm

**Q.** What about the MIC (Candida albicans [7]) of the same compound?
**A.** 16 µg/mL (≈ 41.1 µM)

**Q.** And the Activity (Candida albicans [8])?
**A.** 51%

**Q.** What about the MIC (Candida albicans [9]) of the same compound?
**A.** 2 µg/mL (≈ 5.14 µM)

**Q.** What about the Activity (Candida tropicalis [10]) of the same compound?
**A.** 87%

**Q.** And the “inhibition zone (IZ)” value (Candida tropicalis [11])?
**A.** 1 mm

**Q.** What about the “inhibition zone (IZ)” value (Candida albicans [12]) of the same compound?
**A.** 5 mm

**Q.** What about the “inhibition zone (IZ)” value (Candida tropicalis [13]) of the same compound?
**A.** 5 mm

**Q.** What about the Activity (Candida albicans [14]) of the same compound?
**A.** 100%

**Q.** And the “inhibition zone (IZ)” value (Candida tropicalis [15])?
**A.** 2 mm

**Q.** What about the MIC (Candida albicans [16]) of the same compound?
**A.** 8 µg/mL (≈ 20.5 µM)

**Q.** And the MIC (Candida tropicalis [17])?
**A.** 32 µg/mL (≈ 82.2 µM)

**Q.** And the “inhibition zone (IZ)” value (Candida tropicalis [18])?
**A.** 10 mm

**Q.** And the “inhibition zone (IZ)” value (Candida albicans [19])?
**A.** 12 mm

**Q.** And the “inhibition zone (IZ)” value (Candida albicans [20])?
**A.** 11 mm

**Q.** What about the “inhibition zone (IZ)” value (Candida albicans [21]) of the same compound?
**A.** 11 mm

**Q.** What about the Activity (Candida albicans [22]) of the same compound?
**A.** 42%

**Q.** And the MIC (Candida tropicalis [23])?
**A.** 16 µg/mL (≈ 41.1 µM)

**Q.** And the MIC (Candida albicans [24])?
**A.** 16 µg/mL (≈ 41.1 µM)

**Q.** What about the Activity (Candida tropicalis [25]) of the same compound?
**A.** 53%

**Q.** And the “inhibition zone (IZ)” value (Candida tropicalis [26])?
**A.** 9 mm

**Q.** What about the Activity (Candida albicans [27]) of the same compound?
**A.** 91%

**Q.** And the Activity (Candida albicans [28])?
**A.** 52%

**Q.** What about the MIC (Candida tropicalis [29]) of the same compound?
**A.** 4 µg/mL (≈ 10.3 µM)

**Q.** What about the “inhibition zone (IZ)” value (Candida tropicalis [30]) of the same compound?
**A.** 3 mm

**Q.** And the “inhibition zone (IZ)” value (Candida albicans [31])?
**A.** 6 mm

**Q.** And the Activity (Candida tropicalis [32])?
**A.** 48%

**Q.** And the “inhibition zone (IZ)” value (Candida albicans [33])?
**A.** 13 mm

**Q.** What about the “inhibition zone (IZ)” value (Candida tropicalis [34]) of the same compound?
**A.** 14 mm

**Q.** And the “inhibition zone (IZ)” value (Candida albicans [35])?
**A.** 3 mm

**Q.** What about the Activity (Candida tropicalis [36]) of the same compound?
**A.** 60.62%

**Q.** What about the Activity (Candida albicans [37]) of the same compound?
**A.** 52%

**Q.** What about the Activity (Candida albicans [38]) of the same compound?
**A.** 60.62%

**Q.** And the Activity (Candida tropicalis [39])?
**A.** 100%

**Q.** And the “inhibition zone (IZ)” value (Candida albicans [40])?
**A.** 8 mm

**Q.** What about the “inhibition zone (IZ)” value (Candida albicans [41]) of the same compound?
**A.** 2 mm

**Q.** What about the “inhibition zone (IZ)” value (Candida tropicalis [42]) of the same compound?
**A.** 6 mm

**Q.** And the Activity (Candida albicans [43])?
**A.** 7.31%

**Q.** What about the Activity (Candida tropicalis [44]) of the same compound?
**A.** 47%

**Q.** And the Activity (Candida albicans [45])?
**A.** 93%
